aSyn 5UTR inh – MLPCN primary screen, SNCA 5' untranslated region | hit rate 0.82% among 300,000 | inhibition, % (tested at 7.5 µM) | alpha-synuclein 5'UTR reporter, inhibitor activity; in the data active = inhibition above about 60%; inconclusive = no clear call, values can overlap the other calls;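 note: H4 neuroglioblastoma cells stably carrying SNCA 5'UTR luciferase fusion; 0% = DMSO wells and 100% = positive control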
TAG inh – inhibitors of triacylglycerol accumulation, primary screen, cell-based, uHTS, fluorescence, H9c2; hit rate 0.66% among 230,000; inhibition, % at 12.5 µM; H9c2 cells, Nile Red lipid (TAG) fluorescence; cells loaded with 200 µM oleic acid; AID 651582, 2012;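 active = pattern-corrected inhibition of lipid staining of at least 50% with the nuclear-stain viability signal not falling by more than 50%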;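 note: 0% = DMSO wells and 100% = triacsin C control wells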
Jurkat NFkB inh – inhibitors of induced NF-kB luciferase reporter, primary screen, TCR NF-kB activation inhibitor project, cell-based, luminescence, uHTS | Jurkat, PMA/ionomycin-induced NF-kB luciferase reporter | inhibition, % at 4 µM | hit rate 0.53% among 330,000; in the data active = inhibition above about 50%
APP 5UTR inh – inhibitors of APP translation via 5'UTR reporter, primary screen, APP 5'UTR luciferase, SH-SY5Y cells. SH-SY5Y APP 5'UTR-luciferase reporter, luminescence. hit rate 0.82% among 190,000. inhibition, % at 2 µM;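 active = inhibition above a set limit, derived from the sample mean plus 3 SD, cut at about 45% in these data; inconclusive = one replicate passes the limit while the other fails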
Lipid droplet – inhibitors of hepatocyte lipid droplet formation, primary screen, imaging, high-throughput imaging, BODIPY stain | AML12 mouse hepatocytes, oleate lipid droplets | inhibition, % at 6.5 µM | hit rate 0.4% among 240,000 | AID 1656, 2009;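 active = lipid droplet intensity inhibited by at least 50%, with more than 500 cells counted; inconclusive = wells with under 300 cells, treated as cytotoxic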
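Material – AML12 mouse liver cells · Also added – oleate loading, 100 µM · Compound dosing – 6.5 µM single-point dosing · Times – overnight treatment with compound plus oleate · Measured by – fluorescence imaging, 20x objective, two fields per well · Read-out – percent inhibition of filter-corrected integrated lipid droplet intensity per well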
697 NFkB inh – inhibitors of PMA/ionomycin-induced NF-kB reporter, 697 cells, primary screen, B-cell NF-kB inhibitor project, cell-based, luminescence, uHTS; 697 B-cell NF-kB luciferase reporter, 16 h; inhibition, % at 4 µM; hit rate 0.33% among 330,000; AID 435022, 2010; in the data active = inhibition above about 35%
The depositor's hits bear a star; ? = inconclusive; / = not tested or not shown. A selection: hits, their analogues and other compounds. The true share with any hit is near 1.9%.

SMILES | aSyn 5UTR inh | TAG inh | Jurkat NFkB inh | APP 5UTR inh | Lipid droplet | 697 NFkB inh
CCCN(CC(=O)Nc1ccccc1C)C(=O)c1cnc(C)cn1 | / | 2.9 | / | / | / | /
Cc1nnn(-c2nonc2N)c1C(=O)N/N=C/c1ccccc1O | 67.8* | / | 37.8 | 64.3* | -12.2 | -80.1
CCCCn1c(N)c(N(Cc2ccccc2OC)C(=O)c2c(CC)noc2C)c(=O)[nH]c1=O | -4.7 | -9.3 | -4.2 | / | 6.4 | 5.8
CCN1CCN(c2ccc(NC(=O)c3ccc([N+](=O)[O-])o3)cc2Cl)CC1 | 126.2* | 91.4 | / | 93.6* | -23.8 | /
O=C(NC(=S)NNC(=O)c1cnccn1)c1ccc(F)cc1 | 70.3* | 1.9 | 7.4 | 7.5 | -13.8 | 23.2
Nc1nc(SCC(=O)NC2CCCCC2)n[nH]1 | 8.8 | 2.5 | 0.3 | / | 2.6 | 18.5
CCC(=O)Nc1nc(-c2ccc3c(c2)CC(C)N3S(C)(=O)=O)cs1 (stereo unspecified) | -70.0 | 1.3 | -12.5 | -10.2 | 1.4 | 3.8
O=[N+]([O-])c1cc(/C=N/n2cnnc2)ccc1N1CCCC1 | 65.5* | / | -12.6 | -0.1 | -13.7 | -14.2
C[C@H]1CNC(=O)c2c(C(=O)N[C@@H](Cc3c[nH]c4ccccc34)C(=O)OC(C)(C)C)ncn21 | / | 6.3 | / | / | / | /
COc1ccc(S(=O)(=O)N(C)C[C@@H]2OCc3cnnn3CCCC(=O)N([C@H](C)CO)C[C@@H]2C)cc1 | / | 0.9 | / | / | / | /
NCCCn1c(C(=O)c2cc(Cl)c(N)c(Cl)c2)c2ccc([N+](=O)[O-])cc2[n+]1[O-] | 100.5* | 36.9 | 33.5 | / | / | -216.8
Cc1ccnc(N/N=C/c2ccccc2)n1 | -89.6 | / | -75.1 | -83.4 | 0.6 | -68.5
CC1=NN(c2nc3ccccc3[nH]2)C(=O)C1Cc1ccccc1 (stereo unspecified) | 25.8 | 53.5* | 2.5 | / | -10.9 | -12.4
CC(C)(C)C(=O)NC(=S)Nc1cccc(C(=O)O)c1 | -160.7 | 6.1 | -43.4 | -85.9 | 2.7 | -98.4
CC(=O)NNC(=O)c1[nH]c2ccc(Cl)cc2c1-c1ccccc1 | 11.9 | 6.4 | 9.3 | / | -0.4 | 11.7
CCOC(=O)C1=C(C)NC(C)=C(C(=O)OCC)C1C(=O)OCC(=O)Nc1ccc(NC(C)=O)cc1 | / | -1.9 | / | / | / | /
CN(C)CCCn1c2c(c(SCC(=O)Nc3nccs3)nc1=O)CCC2 | -5.4 | 12.5 | -5.5 | / | / | -16.7
Cc1ccc2nc(-c3ccccc3)cc(C(=O)N3CCc4ccccc4C3)c2c1 | -50.7 | / | 7.8 | 46.6* | / | 13.2
O=C(/C=C/Nc1ccc(Br)cc1F)c1ccccc1 | 77.5* | / | -129.4 | -139.6 | 3.6 | -187.7
Nc1cc2[nH]c(=O)c3ccccc3c2cc1Br | / | -3.9 | / | / | / | /
C/C(=N\NC(=O)c1cc(C)[nH]n1)c1cccs1 | 38.6 | 21.5 | -69.4 | -113.5 | 7.4 | -60.8
COc1ccc(Nc2oc(COc3ccc(Cl)cc3)nc2C#N)cc1 | 90.6* | 4.4 | 10.5 | -3.6 | 13.4 | 10.0
CCC(=O)Nc1c(C#N)c2nc3ccccc3nc2n1C1CCCCC1 | 9.3 | 18.2 | 4.9 | -4.7 | -2.0 | -16.4
COc1cccc(/C=N/Nc2ncccc2[N+](=O)[O-])c1OC | 91.6* | 12.5 | 21.3 | / | 0.8 | -56.7
CCN1CCCC1CNC(=O)c1cc2c(-c3ccc(Cl)cc3)nn(C)c2s1 (stereo unspecified) | 3.2 | 52.7* | -21.3 | 1.0 | / | -5.9
SMILES | aSyn 5UTR inh | TAG inh | Jurkat NFkB inh | APP 5UTR inh | Lipid droplet | 697 NFkB inh
COc1ccc(NC(=O)CSc2cccc3cccnc23)c(OC)c1 | 26.0 | / | -9.0 | -6.0 | 4.7 | 1.1
CC(C)(C)c1ccc(S(=O)(=O)Nc2ccc(Cc3ccncc3)cc2)cc1 | -14.7 | / | 27.0 | -9.2 | 67.2* | -52.5
CCCc1ccc(C(=O)O/N=C(\N)c2ccccn2)cc1 | 71.7* | -7.9 | 6.8 | / | -2.5 | -94.2
CCN1CCN(Cc2ccc(NC(=O)c3cc(NC(=O)c4ccno4)cc(OC)c3)cc2C(F)(F)F)CC1 | -44.7 | 23.7 | -23.7 | / | 16.2 | -8.6
CCN1/C(=C/c2ccc3cc(C)cc(C)c3[n+]2CC)Sc2cc(C)ccc21 | / | -94.8 | / | 61.4* | -56.3 | /
Nc1c(C(=O)NC2CC2)sc2nc3c(c(-c4ccco4)c12)CC/C3=C/c1ccco1 | / | / | / | 50.8* | 11.7 | /
CCOC(=O)c1cnc2c(OC)cccc2c1N1CCN(c2ccccc2OC)CC1 | 62.4* | 19.8 | -6.2 | -2.7 | / | -2.2
C[C@H]1CN([C@@H](C)CO)C(=O)c2cc(C#Cc3ccccn3)cnc2O[C@@H]1CN(C)Cc1ccccc1 | / | 7.6 | / | / | / | /
COc1ccc(C(CNC(=O)c2ccc(S(=O)(=O)Nc3ccccc3OC)cc2)N2CCCC2)cc1 (stereo unspecified) | / | 11.1 | / | / | / | /
Cc1cccc(NC(=O)c2ccc3c(c2)OCCO3)c1 | -0.5 | / | -116.8 | / | -43.0 | -116.4
CCOC(=O)c1ccc(N2CN(CC)CNC2=S)cc1 | 63.9* | / | -4.4 | -10.9 | -1.5 | -16.4
O=C1Nc2ccccc2/C1=N\N=C\C1=C(N2CCOCC2)C(=C\c2ccccc2)/CC1 | 7.4 | / | -0.9 | -0.9 | / | 9.6
COc1ccccc1CNc1ncc(-c2ccc(F)cc2)n1C | -16.6 | / | 0.2 | / | -1.8 | -32.5
CCC/C(=N\NC(=O)c1csc(C)c1C)c1cccs1 | -108.9 | -14.3 | -59.6 | -45.0 | -9.7 | -113.5
Cc1ccc(-n2nc(C)c3c2OC(N)=C(C#N)C3c2ccccc2F)cc1 (stereo unspecified) | 9.6 | / | 28.5 | 47.2* | / | 8.3
COc1ccccc1NS(=O)(=O)c1cccc(C(=O)NC2CCN(Cc3ccccc3)CC2)c1 | 83.0* | -2.9 | 45.1 | / | / | -22.6
CC(C)Oc1ccc(C(=O)Nc2nnc(SCC(=O)N3CCOCC3)s2)cc1 | 97.7* | / | 19.1 | -88.0 | -1.9 | -96.1
OC(COc1ccc(CNCCc2ccc(C(F)(F)F)cc2)cc1)CN1CCCCC1 (stereo unspecified) | 82.2* | 36.8 | 5.4 | 14.1 | -2.6 | -4.1
N/C(=N\OC(=O)c1ccc([N+](=O)[O-])cc1Cl)c1ccccn1 | 68.9* | -1.7 | -24.4 | / | 3.7 | -59.8
CCN(CC)C(=O)C1CCC(CNS(=O)(=O)c2cccc3nsnc23)CC1 (stereo unspecified) | 13.0 | / | -10.2 | / | -14.9 | -32.6
Oc1cc(NCCN2CCOCC2)cc2cccnc12 | / | 73.7* | 13.0 | / | / | 6.6
c1ccc(-c2nnsc2-c2ncc[nH]2)cc1 | 17.5 | -11.5 | 2.4 | -6.8 | 3.7 | 17.9
CCOc1ccc(-n2nc3ccc(N)cc3n2)cc1 | 73.2* | 6.9 | -55.7 | / | 7.6 | -71.9
Cc1cccc(CN2C(=O)/C(=C\c3ccc(C(=O)NCCCN4CCN(C)CC4)cc3)Oc3ccccc32)c1 | 94.6* | / | 40.4 | / | -33.9 | -12.4
Cc1ccc(C#N)c(SCc2nnc(-c3ccc(Cl)cc3)o2)n1 | 89.7* | / | 17.3 | -30.1 | -13.0 | -195.4
COc1ccc(OC)c2c1cc(C(=O)N[C@@H](Cc1ccccc1)C(=O)O)n2C | -18.2 | / | -2.7 | / | -2.9 | 6.3
